The values that follow come from ChEMBL document CHEMBL3244183, “Synthesis and antibacterial activity of isomeric 6- and 7-acetyl-3-methyl-2- quinoxalinecarbozamide 1,4-dioxides” (1978).

Usually MIC stands for the smallest concentration in the dilution series that meets the test's criterion for growth inhibition.

Holding throughout (type): functional
Assay [1] has as its system Pasteurella multocida. The assay is described as follows: Antimicrobial activity against Pasteurella multocida infected in mouse compound administered subcutaneously at 0.5 hr, 4 hrs and 24 hrs post infection. The conditions noted are these: sc, read-out: PD50. In outline:
(§1)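 Infections in male and female mice (11–13 g), given intraperitoneally at one to ten times the inoculum lethal to all nonmedicated mice within 4 days. Standardized cultures were suspended in brain-heart infusion broth. Doses were given at 0.5, 4.0 and 24 h post-infection. The 50% protective dose was derived by probit analysis.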

The subject of assay [2] is Salmonella enterica. Put plainly: Antimicrobial activity against Salmonella choleraesuis infected in mouse compound administered orally at 0.5 hr, 4 hrs and 24 hrs post infection. The conditions noted are these: po, read-out: PD50. In outline: (§2)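 Male and female mice, 11–13 g. Acute systemic infection by intraperitoneal inoculation of 1–10 times the organism count killing 100% of untreated mice in 4 days; standardized cultures suspended in 5% hog gastric mucin. Treated 0.5 h after infection, again at 4.0 h and at 24 h. PD50 (50% protective dose) calculated by probit method.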

Assay [3] relates to Streptococcus pyogenes. Put plainly: Antimicrobial activity against Streptococcus pyogenes measured after overnight incubation by susceptibility test. In outline: (§3)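 MIC by agar dilution: about 10^4 organisms applied with a replicating device onto brain-heart infusion agar holding twofold dilutions of drug; plates incubated overnight at 37 °C under anaerobic conditions (Gas Pak environment); MIC read as lowest inhibiting concentration.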

Assay [4] has as its system Pasteurella multocida. Put plainly: Antimicrobial activity against Pasteurella multocida measured after overnight incubation by susceptibility test. The method, boiled down: as §3
Assay [5] relates to Salmonella enterica. Put plainly: Antimicrobial activity against Salmonella choleraesuis infected in mouse compound administered subcutaneously at 0.5 hr, 4 hrs and 24 hrs post infection. The conditions noted are these: sc, read-out: PD50. The method, boiled down: as §2
Assay [6] concerns Streptococcus pyogenes. Put plainly: Antimicrobial activity against Streptococcus pyogenes infected in mouse compound administered subcutaneously at 0.5 hr, 4 hrs and 24 hrs post infection. The settings on record: sc, read-out: PD50. In outline:
as §1

In assay [7] the test system is Escherichia coli. The assay is described as follows: Antimicrobial activity against Escherichia coli infected in mouse compound administered subcutaneously at 0.5 hr, 4 hrs and 24 hrs post infection. The settings on record: sc, read-out: PD50. The method, boiled down:
as §2

The subject of assay [8] is Escherichia coli. The assay is described as follows: Ratio of PD50 for Escherichia coli infected in po dosed mouse to PD50 for Escherichia coli infected in sc dosed mouse.
Assay [9] deals with Salmonella enterica. The assay is described as follows: Antimicrobial activity against Salmonella choleraesuis measured after overnight incubation by susceptibility test. In outline: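 MIC by agar dilution: about 10^4 organisms applied with a replicating device onto brain-heart infusion agar containing twofold dilutions of the quinoxaline 1,4-dioxide; incubated overnight at 37 °C under anaerobic conditions (Gas Pak).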

The test system of assay [10] is Pasteurella multocida. The assay is described as follows: Antimicrobial activity against Pasteurella multocida infected in mouse compound administered orally at 0.5 hr, 4 hrs and 24 hrs post infection. The settings on record: po, read-out: PD50. In outline: as §1
Assay [11] has as its system Salmonella enterica. The assay is described as follows: Ratio of PD50 for Salmonella choleraesuis infected in po dosed mouse to PD50 for Salmonella choleraesuis infected in sc dosed mouse.
Assay [12] deals with Streptococcus pyogenes. The assay is described as follows: Ratio of PD50 for Streptococcus pyogenes infected in po dosed mouse to PD50 for Streptococcus pyogenes infected in sc dosed mouse.
Assay [13] concerns Escherichia coli. The assay is described as follows: Antimicrobial activity against Escherichia coli infected in mouse compound administered orally at 0.5 hr, 4 hrs and 24 hrs post infection. The conditions noted are these: po, read-out: PD50. In outline:
as §2

The test system of assay [14] is Streptococcus pyogenes. Put plainly: Antimicrobial activity against Streptococcus pyogenes infected in mouse compound administered orally at 0.5 hr, 4 hrs and 24 hrs post infection. The settings on record: po, read-out: PD50. The method, boiled down: as §1
For assay [15], the system named is Escherichia coli. The assay is described as follows: Antimicrobial activity against Escherichia coli measured after overnight incubation by susceptibility test. The method, boiled down: as §3
For assay [16], the system named is Pasteurella multocida. Put plainly: Ratio of PD50 for Pasteurella multocida infected in po dosed mouse to PD50 for Pasteurella multocida infected in sc dosed mouse.

Converted amounts (≈) assume the structure as drawn.

As for `CC(=O)c1ccc2c(c1)[n+]([O-])c(C(N)=O)c(C)[n+]2[O-]`, the ED50 is 7.7 mg/kg with Pasteurella multocida [1]; 9.1 mg/kg in the assay on Salmonella enterica [2]; 4.5 mg/kg in the assay on Salmonella enterica [5]; 9.2 mg/kg with Streptococcus pyogenes [6]; 5.6 mg/kg with Escherichia coli [7]; 12.7 mg/kg in the assay on Pasteurella multocida [10]. Moreover, the ED50 with Escherichia coli [13] came out at 13 mg/kg; in the assay with Streptococcus pyogenes [14], 15 mg/kg. Further, the MIC was determined as 0.39 µg/mL (≈ 1.49 µM) against Streptococcus pyogenes [3], 0.19 µg/mL (≈ 0.727 µM) against Pasteurella multocida [4], 0.19 µg/mL (≈ 0.727 µM) in the assay on Salmonella enterica [9] and 0.39 µg/mL (≈ 1.49 µM) in the assay with Escherichia coli [15]. The Ratio with Escherichia coli [8], with Salmonella enterica [11], in the assay on Streptococcus pyogenes [12] and with Pasteurella multocida [16] was 2 in each case.
Consider `CC(=O)c1ccc2c(c1)[n+]([O-])c(C)c(C(N)=O)[n+]2[O-]`, for which the ED50 in the assay on Pasteurella multocida [1] is 11.7 mg/kg; in the assay on Salmonella enterica [2], 9.9 mg/kg; in the assay with Salmonella enterica [5] it was 7.6 mg/kg; with Streptococcus pyogenes [6], 54 mg/kg; with Escherichia coli [7] it was 10.9 mg/kg; with Pasteurella multocida [10], 13.6 mg/kg. Also, the ED50 with Escherichia coli [13] stood at 12.6 mg/kg; in the assay on Streptococcus pyogenes [14], 70 mg/kg. Also, the MIC against Streptococcus pyogenes [3] is 0.19 µg/mL (≈ 0.727 µM); against Pasteurella multocida [4], 0.39 µg/mL (≈ 1.49 µM); in the assay on Salmonella enterica [9], 0.39 µg/mL (≈ 1.49 µM); against Escherichia coli [15] it was 0.39 µg/mL (≈ 1.49 µM).
